# Assay results collected from several papers.
# Each line is one published result; the experiments were not run side by side.
# FGFR3: Fibroblast growth factor receptor 3 (FGFR3, Homo sapiens, UniProt P22607)
# FGFR3 G697C: Fibroblast growth factor receptor 3 (FGFR3, Homo sapiens, UniProt P22607, G697C)
# FGFR3 K650E: Fibroblast growth factor receptor 3 (FGFR3, Homo sapiens, UniProt P22607, K650E)
Structure (SMILES),target,read-out,mode,method,tested at,measurement,value
O=C1NC(=O)c2cc(Nc3ccc(F)cc3)c(Nc3ccc(F)cc3)cc21,FGFR3,cell-free assay,,,0.5 µM,remaining signal,99.7%
CC/C(=N\NC(=O)NCc1cccc(O)c1)c1ccc(O)c(C)c1O,"Fibroblast growth factor receptor 3 (FGFR3, Homo sapiens, UniProt P22607, K650M)",enzyme activity,inhibitor,,0.1 µM,inhibition,4.2%
C[C@H](c1cccc(C#N)c1)n1cc(Cl)cc(C(N)=O)c1=N,FGFR3,cell-free assay,,competition with immobilised ligand,1 µM,remaining binding,88%
Cc1ccc(NC(=O)c2ccc(C)c(C(F)(F)F)c2)cc1C#Cc1nn(C2CCC(O)CC2)c2ncnc(N)c12 (centres unmarked),FGFR3,cell-free assay,,,10 µM,remaining signal,3%
Cc1ccc(C(=O)Nc2ccc(CN3CCN(C)CC3)c(C(F)(F)F)c2)cc1C#Cc1cnc2cccnn12,FGFR3 G697C,cell-free assay,,,23.5 nM,remaining signal,63%
CCCS(=O)(=O)Nc1ccc(F)c(C(=O)c2c[nH]c3ncc(-c4ccc(Cl)cc4)cc23)c1F,FGFR3,enzyme activity,inhibitor,,1 µM,inhibition,< 10%
C[C@@]1(Cc2ccc(C#N)cc2)C(=O)N(c2cc(Cl)cc(Cl)c2)c2ncc(C(=O)NC3(c4nc(C5CCC5)no4)CC3)n21,FGFR3 G697C,cell-free assay,,competition with immobilised ligand,1 µM,remaining binding,100%
C[C@H]1CCN(c2nccc(-c3cnn4ncccc34)n2)C1,FGFR3 G697C,binding,,,1 µM,remaining binding,83%
Nc1ncnc2occ(-c3ccc(NC(=O)Nc4cc(C(F)(F)F)ccc4F)cc3)c12,FGFR3,cell-free assay,,,20 µM,remaining signal,0.75%
CNCc1ccc(-c2cc(-c3nc(-c4ccc(S(=O)(=O)C(C)C)cc4)cnc3N)on2)cc1,FGFR3,enzyme activity,inhibitor,,0.4 µM,inhibition,0%
Nc1nc(Nc2ccc(S(N)(=O)=O)cc2)nn1C(=O)c1c(F)cccc1F,FGFR3,cell-free assay,,,0.5 µM,remaining signal,46.4%
CN(C)c1ncc(F)c(-c2cnn3ncccc23)n1,FGFR3 G697C,binding,,,1 µM,remaining binding,100%
COc1cc2nccc(Oc3ccc(NC(=O)c4c5n(n(-c6ccc(F)cc6)c4=O)CCCC5)cc3)c2cc1OC,FGFR3,enzyme activity,inhibitor,,0.1 µM,inhibition,-4%
COc1cc2ncnc(Nc3ccc(Oc4ccccc4)cc3C)c2cc1OC,FGFR3 K650E,enzyme activity,inhibitor,,1 µM,inhibition,0%
Cc1cc(NC(=O)c2cccc3cc(-c4cccc5[nH]nc(N)c45)ccc23)ccc1F,FGFR3,enzyme activity,inhibitor,,0.1 µM,activity vs control,98%
Cc1nc(Cc2cccc(C(F)(F)F)c2)sc1-c1ccc(C(N)=O)nc1,FGFR3,cell-free assay,,competition with immobilised ligand,1 µM,remaining binding,100%
Cc1ccc(C(=O)NCc2ccsc2)cc1C#Cc1cn(C(C)C)c2ncnc(N)c12,FGFR3,enzyme activity,inhibitor,,1 µM,activity vs control,33%
COc1ccnn2ncc(-c3ccnc(N(C)C)n3)c12,FGFR3 G697C,binding,,,1 µM,remaining binding,100%
O=C(O)[C@@H]1[C@@H](Cn2nnc3ccccc3c2=O)CC[C@H]1C(=O)c1ccc(OCCC2CCOCC2)cc1,FGFR3 G697C,cell-free assay,,competition with immobilised ligand,1 µM,remaining binding,92%
Cc1cnc(NC2CCOCC2)nc1-n1cnc(C(=O)NC(CN)c2cc(F)cc(Cl)c2)c1 (centres unmarked),FGFR3,enzyme activity,inhibitor,radiometric,1 µM,remaining activity,100%
CN(CCCC(F)(F)F)c1nccc(-c2cnn3ncccc23)n1,FGFR3 G697C,binding,,,1 µM,remaining binding,86%
CC(C)(C)c1nc(-c2cccc(NS(=O)(=O)c3c(F)cccc3F)c2F)c(-c2ccnc(N)n2)s1,FGFR3,enzyme activity,inhibitor,radiometric,1 µM,remaining activity,118%
Cc1ccc(NC(=O)c2ccc(CN3CCN(C)CC3)cc2)cc1Nc1nc(-c2cccnc2)cs1,FGFR3,cell-free assay,,,0.5 µM,remaining signal,94.3%
O=C(Nc1cnn(-c2csc(C(=O)NC3COC3)c2)c1)Nc1c(F)cccc1Cl,FGFR3,enzyme activity,inhibitor,,5 µM,remaining activity,92%
COc1cc2ncnc(Nc3ccc(Oc4ccccc4)c(C)c3C)c2cc1OC,FGFR3 K650E,enzyme activity,inhibitor,,1 µM,inhibition,3%
CCN(CC)CCNC(=O)c1c(C)[nH]c(/C=C2\C(=O)Nc3ccc(F)cc32)c1C,FGFR3,enzyme activity,inhibitor,,0.3 µM,inhibition,61%
CS(=O)(=O)Nc1cccc(-c2csc(NC(=O)CSc3nc4nccnc4c(=O)n3CCc3ccccc3)n2)c1,FGFR3,enzyme activity,inhibitor,,10 µM,inhibition,-15%
CCc1ccccc1C(=O)Nc1n[nH]c2c(C)c(F)c(C3C(C#N)=C(C)N(C)C(C)=C3C#N)cc12,FGFR3,cell-free assay,,competition with immobilised ligand,1 µM,remaining binding,93%
Cc1sc(C(=O)NC2COC2)cc1-n1cc(NC(=O)Nc2c(F)cccc2Cl)cn1,FGFR3,enzyme activity,inhibitor,,10 µM,remaining activity,137%
CCC(=O)N[C@H]1CC[C@@H](C(=O)N(C)c2ccc(-c3nc4ccccc4o3)cc2)C1,FGFR3,cell-free assay,,competition with immobilised ligand,1 µM,remaining binding,98%
N[C@H]1CCN(c2nccc(-c3cnn4ncccc34)n2)C1,FGFR3,binding,,,1 µM,remaining binding,84%
CO[C@@H](C)c1c(Nc2ccc([C@H](N(C)C(=O)C3CCS(=O)(=O)CC3)C(F)(F)F)cc2)cnc2cc(Cl)nn12,FGFR3 G697C,cell-free assay,,competition with immobilised ligand,1 µM,remaining binding,86%
N#CCCc1ccc2c(c1)-c1[nH]c3ccc([N+](=O)[O-])cc3c1CC(=O)N2,FGFR3,cell-free assay,,,0.5 µM,remaining signal,90.3%
CCCCN(CCCC)C(=O)CN1C[C@H](c2cc(OC)c3c(c2)OCO3)[C@@H](C(=O)O)[C@@H]1CC(C)(C)CCC,FGFR3,cell-free assay,,competition with immobilised ligand,1 µM,remaining binding,100%
Cc1ccc(Nc2nccc(N(C)c3ccc4c(C)n(C)nc4c3)n2)cc1S(N)(=O)=O,FGFR3,enzyme activity,inhibitor,,10 µM,inhibition,99%
